Active and inactive are the calls of the source. The calls are words filed in the database; no cut-off is given here.
Columns and labels:
MCF7 [1] = test: Induction of apoptosis in human MCF7 cells assessed as necrotic cells at 3.4 +/- 0.15 uM after 24 hrs by Annexin V-APC/propidium iodide staining based flow cytometry (reference value: 1.9%); assay type: functional
MCF7 [2] = test: Cell cycle arrest in human MCF7 cells assessed as accumulation at G2/M phase at 3.4 +/- 0.15 uM after 24 hrs by DAPI staining based flow cytometry (reference value: 23%); assay type: functional
MCF7 [3] = test: Cell cycle arrest in human MCF7 cells assessed as accumulation at S phase at 3.4 +/- 0.15 uM after 24 hrs by DAPI staining based flow cytometry (reference value: 22%); assay type: functional
MCF7 [4] = test: Inhibition of cell proliferation in human MCF7 cells assessed as reduction in BrdU incorporation at 3.4 +/- 0.15 uM after 24 hrs by DAPI staining based flow cytometry relative to control; assay type: functional
MCF7 [5] = test: Induction of ROS generation in human MCF7 cells at 3.4 +/- 0.15 uM after 24 hrs by Cellrox Green staining based flow cytometry relative to control; assay type: functional
HL-60 [6] = test: Cell cycle arrest in human HL60 cells assessed as accumulation at subG0/G1 phase at 7.27 +/- 0.08 uM after 24 hrs by DAPI staining based flow cytometry (reference value: 3.1%); assay type: functional
HL-60 [7] = test: Induction of transmembrane potential depolarization in human HL60 cells at 7.27 +/- 0.08 uM after 24 hrs by JC-10 staining based flow cytometry (reference value: 15.9%); assay type: functional
HL-60 [8] = test: Induction of apoptosis in human HL60 cells assessed as early apoptotic cells at 7.27 +/- 0.08 uM after 24 hrs by Annexin V-APC/propidium iodide staining based flow cytometry (reference value: 3.4%); assay type: functional
HL-60 [9] = test: Cell cycle arrest in human HL60 cells assessed as accumulation at G0/G1 phase at 7.27 +/- 0.08 uM after 24 hrs by DAPI staining based flow cytometry (reference value: 39.5%); assay type: functional
HL-60 [10] = test: Cytotoxicity against human HL60 cells assessed as inhibition of metabolic activity after 48 hrs by MTT assay; assay type: functional, cell-based; conditions: HL-60, 48 h
How it was run: (§1)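 Exponentially growing cells seeded in 96-well plates and grown 24 h. Compounds in DMSO, diluted in medium (final DMSO <0.1%), added at 10^-7 to 10^-3 M for 48 h. MTT (5 mg/mL in PBS) then added for 2 h. Formazan dissolved in DMSO and read at 560 nm against untreated cells. IC50 taken from concentration–response curves; mean ± SD of ≥3 experiments.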

MCF7 [11] = test: Induction of apoptosis in human MCF7 cells assessed as viable cells at 3.4 +/- 0.15 uM after 24 hrs by Annexin V-APC/propidium iodide staining based flow cytometry (reference value: 86.1%); assay type: functional
[12] = Selectivity index, ratio of IC50 for human MCF10A cells to IC50 for human MCF7 cells; assay type: toxicity; conditions: MCF10A cells versus MCF7 cells, read-out: Ratio IC50
MCF7 [13] = test: Cytotoxicity against human MCF7 cells assessed as inhibition of metabolic activity after 24 hrs by MTT assay; assay type: functional, cell-based; conditions: MCF7, 24 h
How it was run: (§2)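 MTT assay on HL-60 or MCF-7 cells seeded and grown 24 h, then treated 24 h over 10^-7 to 10^-3 M (final DMSO <0.1%). MTT (5 mg/mL in PBS) added for 2 h. Formazan dissolved in DMSO and read at 560 nm against untreated cells. IC50 derived from concentration–response curves of ≥3 experiments.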

NALM-6 = test: Cytotoxicity against human NALM6 cells assessed as inhibition of metabolic activity after 48 hrs by MTT assay; assay type: functional, cell-based; conditions: NALM-6, 48 h; how it was run: as §1
HL-60 [14] = test: Cell cycle arrest in human HL60 cells assessed as accumulation at S phase at 7.27 +/- 0.08 uM after 24 hrs by DAPI staining based flow cytometry (reference value: 26.1%); assay type: functional
HUVEC = test: Cytotoxicity against HUVEC assessed as inhibition of metabolic activity after 48 hrs by MTT assay; assay type: ADME, cell-based; conditions: Homo sapiens; how it was run: as §1
MCF7 [15] = test: Induction of transmembrane potential depolarization in human MCF7 cells at 3.4 +/- 0.15 uM after 24 hrs by JC-10 staining based flow cytometry (reference value: 18.2%); assay type: functional
HL-60 [16] = test: Induction of apoptosis in human HL60 cells assessed as late apoptotic cells at 7.27 +/- 0.08 uM after 24 hrs by Annexin V-APC/propidium iodide staining based flow cytometry (reference value: 2.7%); assay type: functional
HL-60 [17] = test: Induction of ROS generation in human HL60 cells at 7.27 +/- 0.08 uM after 24 hrs by Cellrox Green staining based flow cytometry relative to control; assay type: functional
HL-60 [18] = test: Cell cycle arrest in human HL60 cells assessed as accumulation at G2/M phase at 7.27 +/- 0.08 uM after 24 hrs by DAPI staining based flow cytometry (reference value: 31.2%); assay type: functional
HL-60 [19] = test: Induction of apoptosis in human HL60 cells assessed as increase in cleaved PARP positive cells at 7.27 +/- 0.08 uM after 24 hrs by DAPI staining based flow cytometry (reference value: 1.2 +/- 0.2%); assay type: functional
MCF7 [20] = test: Cytotoxicity against human MCF7 cells assessed as inhibition of metabolic activity after 48 hrs by MTT assay; assay type: functional, cell-based; conditions: MCF7, 48 h; how it was run: as §1
MCF-10A = test: Cytotoxicity against human MCF10A cells assessed as inhibition of metabolic activity after 48 hrs by MTT assay; assay type: ADME, cell-based; how it was run: as §1
MCF7 [21] = test: Induction of apoptosis in human MCF7 cells assessed as late apoptotic cells at 3.4 +/- 0.15 uM after 24 hrs by Annexin V-APC/propidium iodide staining based flow cytometry (reference value: 6.1%); assay type: functional
HL-60 [22] = test: Induction of apoptosis in human HL60 cells assessed as necrotic cells at 7.27 +/- 0.08 uM after 24 hrs by Annexin V-APC/propidium iodide staining based flow cytometry (reference value: 0.1%); assay type: functional
MCF7 [23] = test: Induction of DNA damage in human MCF7 cells assessed as increase in H2AX phosphorylation at S139 residue at 3.4 +/- 0.15 uM after 24 hrs by DAPI staining based flow cytometry relative to control; assay type: functional
MCF7 [24] = test: Cell cycle arrest in human MCF7 cells assessed as accumulation at G0/G1 phase at 3.4 +/- 0.15 uM after 24 hrs by DAPI staining based flow cytometry (reference value: 55%); assay type: functional
MCF7 [25] = test: Induction of apoptosis in human MCF7 cells assessed as increase in cleaved PARP positive cells at 3.4 +/- 0.15 uM after 24 hrs by DAPI staining based flow cytometry relative to control; assay type: functional, cell-based
HL-60 [26] = test: Cytotoxicity against human HL60 cells assessed as inhibition of metabolic activity after 24 hrs by MTT assay; assay type: functional, cell-based; conditions: HL-60, 24 h; how it was run: as §2
MCF7 [27] = test: Induction of apoptosis in human MCF7 cells assessed as early apoptotic cells at 3.4 +/- 0.15 uM after 24 hrs by Annexin V-APC/propidium iodide staining based flow cytometry (reference value: 5.9%); assay type: functional
HL-60 [28] = test: Induction of DNA damage in human HL60 cells assessed as increase in H2AX phosphorylation at S139 residue at 7.27 +/- 0.08 uM after 24 hrs by DAPI staining based flow cytometry relative to control; assay type: functional
HL-60 [29] = test: Inhibition of cell proliferation in human HL60 cells assessed as reduction in BrdU incorporation at 7.27 +/- 0.08 uM after 24 hrs by DAPI staining based flow cytometry relative to control; assay type: functional
HL-60 [30] = test: Induction of ROS generation in human HL60 cells at 200 uM after 1 hr by Cellrox Green staining based flow cytometry; assay type: functional, cell-based
How it was run: (§3)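 Positive-control ROS measurement in HL-60 and MCF-7 cells: menadione 200 µM for 1 h. Cells then stained with 5 µM CellROX Green for 30 min at 37 °C and analysed by flow cytometry. 3–4 independent experiments in triplicate, mean ± SEM.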

MCF7 [31] = test: Induction of ROS generation in human MCF7 cells at 200 uM after 1 hr by Cellrox Green staining based flow cytometry; assay type: functional, cell-based; how it was run: as §3

CCOP(=O)(OCC)c1c(-c2ccccc2Cl)oc2c1C(=O)c1ccccc1C2=O
Activity (MCF7 [1]): 5.6%
Activity (MCF7 [2]): 16.4%
Activity (MCF7 [3]): 22.4%
inhibition (INH) (MCF7 [4]): 34%
fold change (FC) (MCF7 [5]): 10
Activity (HL-60 [6]): 8.2%
Activity (HL-60 [7]): 44%
Activity (HL-60 [8]): 4.8%
Activity (HL-60 [9]): 33.5%
IC50 (HL-60 [10]): 6.35 µM
Activity (MCF7 [11]): 72.4%
selectivity ratio [12]: 4
IC50 (MCF7 [13]): 3.4 µM
IC50 (NALM-6): 5.07 µM
Activity (HL-60 [14]): 36.1%
IC50 (HUVEC): 3.73 µM
Activity (MCF7 [15]): 50 - 50.1%
Activity (HL-60 [16]): 27.8%
fold change (FC) (HL-60 [17]): 10
Activity (HL-60 [18]): 26.1%
Activity (HL-60 [19]): <=82.8%
IC50 (MCF7 [20]): 2.34 µM
IC50 (MCF-10A): 10 µM
Activity (MCF7 [21]): 19%
Activity (HL-60 [22]): 2.7%
Activity (MCF7 [23]): 11.03%
Activity (MCF7 [24]): 62%
Activity (MCF7 [25]): inactive
IC50 (HL-60 [26]): 7.27 µM
Activity (MCF7 [27]): 3%
Activity (HL-60 [28]): 40.7%
inhibition (INH) (HL-60 [29]): 91%

CCOP(=O)(OCC)c1c(-c2ccccc2)oc2c1C(=O)c1ccccc1C2=O
IC50 (HL-60 [10]): 6.01 µM
IC50 (NALM-6): 6.06 µM
IC50 (MCF7 [20]): 2.4 µM

CCCCCCn1c(O)c(P(=O)(OCC)OCC)c2c1C(=O)c1ccccc1C2=O
IC50 (HL-60 [10]): 30.7 µM
IC50 (NALM-6): 44.3 µM
IC50 (MCF7 [20]): 19.5 µM

CCCn1c(O)c(P(=O)(OCC)OCC)c2c1C(=O)c1ccccc1C2=O
IC50 (HL-60 [10]): 56.2 µM
IC50 (NALM-6): 60 µM
IC50 (MCF7 [20]): 43.9 µM

CCOP(=O)(OCC)c1c(-c2ccc(Cl)cc2Cl)oc2c1C(=O)c1ccccc1C2=O
IC50 (HL-60 [10]): 5.44 µM
selectivity ratio [12]: 4
IC50 (NALM-6): 4.82 µM
IC50 (HUVEC): 4.06 µM
IC50 (MCF7 [20]): 2.9 µM
IC50 (MCF-10A): 11.3 µM

CCOP(=O)(OCC)c1c(-c2cccnc2Cl)oc2c1C(=O)c1ccccc1C2=O
IC50 (HL-60 [10]): 8.66 µM
IC50 (NALM-6): 6.65 µM
IC50 (MCF7 [20]): 2.55 µM

CCOP(=O)(OCC)c1c2c(n(C)c1O)C(=O)c1ccccc1C2=O
IC50 (HL-60 [10]): 59.7 µM
IC50 (NALM-6): 61.7 µM
IC50 (MCF7 [20]): 50 µM

CCOP(=O)(OCC)c1c(-c2cc(F)c(Cl)nc2Cl)oc2c1C(=O)c1ccccc1C2=O
IC50 (HL-60 [10]): 5.94 µM
selectivity ratio [12]: 4
IC50 (NALM-6): 5.32 µM
IC50 (HUVEC): 4.85 µM
IC50 (MCF7 [20]): 2.85 µM
IC50 (MCF-10A): 9.79 µM

CC1=CC(=O)c2ccccc2C1=O
Activity (HL-60 [30]): Active
Activity (MCF7 [31]): Active

CCOP(=O)(OCC)c1c(C)oc2c1C(=O)c1ccccc1C2=O
IC50 (HL-60 [10]): 8.13 µM
IC50 (NALM-6): 5.85 µM
IC50 (MCF7 [20]): 5.7 µM

COc1cccc2c1C(=O)c1c(O)c3c(c(O)c1C2=O)C[C@@](O)(C(=O)CO)C[C@@H]3O[C@H]1C[C@H](N)[C@H](O)[C@H](C)O1 [DOXORUBICIN]
IC50 (HL-60 [10]): 0.11 µM
IC50 (HUVEC): 1.4 µM
IC50 (MCF-10A): 1.2 µM

CCOP(=O)(OCC)c1c2c(n(Cc3ccccc3Cl)c1O)C(=O)c1ccccc1C2=O
IC50 (HL-60 [10]): 42.4 µM
IC50 (NALM-6): 60.1 µM
IC50 (MCF7 [20]): 65 µM

CCOP(=O)(O)c1c(-c2ccccc2Cl)oc2c1C(=O)c1ccccc1C2=O
IC50 (HL-60 [10]): 487 µM
IC50 (NALM-6): 479 µM
IC50 (MCF7 [20]): 150 µM

CCOP(=O)(OCC)c1c2c(n(C3CC3)c1O)C(=O)c1ccccc1C2=O
IC50 (HL-60 [10]): 65 µM
IC50 (NALM-6): 51.3 µM
IC50 (MCF7 [20]): 102 µM

From ChEMBL document CHEMBL4428039, “Anticancer properties of new synthetic hybrid molecules combining naphtho[2,3-b]furan-4,9-dione or benzo[f]indole-4,9-dione motif with phosphonate subunit” (Eur J Med Chem, 2016)
